In brackets after ≈: the same amount, converted by molar mass. Numbered stars: 1 amine (or outer) side, 2 acyl side, 3 side chain; on linkers, the order of the positions; unused ones are H or OH. Bridge positions count the residues as written; N and C are the ends. Square brackets hold non-standard residues; d marks the D form. Peptide text beside a SMILES is read from it. * marks the point of attachment. Orn(4R-OH,5R-OH) = O=C([C@H](C[C@@H](O)[C@@H](O)N[*:3])N[*:1])[*:2]; hTyr(3S-OH,4S-OH) = N[C@H](C(=O)O)[C@H](O)[C@@H](O)c1ccc(O)cc1; X3 = CC(C)(C)OCCOc1ccc(C#Cc2ccc(-c3ccc(C(=O)*)cc3)cc2)cc1; X2 = CCCOc1ccc(C#Cc2ccc(-c3ccc(C(=O)*)cc3)cc2)cc1; Pro(3S-OH,4S-Me) = C[C@H]1CN[C@H](C(=O)O)[C@H]1O; Hyp = O=C(O)[C@@H]1C[C@@H](O)CN1
Key:
[1] = target: Beta-1,3-glucan synthase (Candida albicans) (UniProt O13428); experiment: In vitro inhibition of glucan synthase obtained from Candida albicans at a concentration of 10 ug/mL.
Beta-1,3-glucan synthase (Candida albicans), sequence (O13428 as listed by the source): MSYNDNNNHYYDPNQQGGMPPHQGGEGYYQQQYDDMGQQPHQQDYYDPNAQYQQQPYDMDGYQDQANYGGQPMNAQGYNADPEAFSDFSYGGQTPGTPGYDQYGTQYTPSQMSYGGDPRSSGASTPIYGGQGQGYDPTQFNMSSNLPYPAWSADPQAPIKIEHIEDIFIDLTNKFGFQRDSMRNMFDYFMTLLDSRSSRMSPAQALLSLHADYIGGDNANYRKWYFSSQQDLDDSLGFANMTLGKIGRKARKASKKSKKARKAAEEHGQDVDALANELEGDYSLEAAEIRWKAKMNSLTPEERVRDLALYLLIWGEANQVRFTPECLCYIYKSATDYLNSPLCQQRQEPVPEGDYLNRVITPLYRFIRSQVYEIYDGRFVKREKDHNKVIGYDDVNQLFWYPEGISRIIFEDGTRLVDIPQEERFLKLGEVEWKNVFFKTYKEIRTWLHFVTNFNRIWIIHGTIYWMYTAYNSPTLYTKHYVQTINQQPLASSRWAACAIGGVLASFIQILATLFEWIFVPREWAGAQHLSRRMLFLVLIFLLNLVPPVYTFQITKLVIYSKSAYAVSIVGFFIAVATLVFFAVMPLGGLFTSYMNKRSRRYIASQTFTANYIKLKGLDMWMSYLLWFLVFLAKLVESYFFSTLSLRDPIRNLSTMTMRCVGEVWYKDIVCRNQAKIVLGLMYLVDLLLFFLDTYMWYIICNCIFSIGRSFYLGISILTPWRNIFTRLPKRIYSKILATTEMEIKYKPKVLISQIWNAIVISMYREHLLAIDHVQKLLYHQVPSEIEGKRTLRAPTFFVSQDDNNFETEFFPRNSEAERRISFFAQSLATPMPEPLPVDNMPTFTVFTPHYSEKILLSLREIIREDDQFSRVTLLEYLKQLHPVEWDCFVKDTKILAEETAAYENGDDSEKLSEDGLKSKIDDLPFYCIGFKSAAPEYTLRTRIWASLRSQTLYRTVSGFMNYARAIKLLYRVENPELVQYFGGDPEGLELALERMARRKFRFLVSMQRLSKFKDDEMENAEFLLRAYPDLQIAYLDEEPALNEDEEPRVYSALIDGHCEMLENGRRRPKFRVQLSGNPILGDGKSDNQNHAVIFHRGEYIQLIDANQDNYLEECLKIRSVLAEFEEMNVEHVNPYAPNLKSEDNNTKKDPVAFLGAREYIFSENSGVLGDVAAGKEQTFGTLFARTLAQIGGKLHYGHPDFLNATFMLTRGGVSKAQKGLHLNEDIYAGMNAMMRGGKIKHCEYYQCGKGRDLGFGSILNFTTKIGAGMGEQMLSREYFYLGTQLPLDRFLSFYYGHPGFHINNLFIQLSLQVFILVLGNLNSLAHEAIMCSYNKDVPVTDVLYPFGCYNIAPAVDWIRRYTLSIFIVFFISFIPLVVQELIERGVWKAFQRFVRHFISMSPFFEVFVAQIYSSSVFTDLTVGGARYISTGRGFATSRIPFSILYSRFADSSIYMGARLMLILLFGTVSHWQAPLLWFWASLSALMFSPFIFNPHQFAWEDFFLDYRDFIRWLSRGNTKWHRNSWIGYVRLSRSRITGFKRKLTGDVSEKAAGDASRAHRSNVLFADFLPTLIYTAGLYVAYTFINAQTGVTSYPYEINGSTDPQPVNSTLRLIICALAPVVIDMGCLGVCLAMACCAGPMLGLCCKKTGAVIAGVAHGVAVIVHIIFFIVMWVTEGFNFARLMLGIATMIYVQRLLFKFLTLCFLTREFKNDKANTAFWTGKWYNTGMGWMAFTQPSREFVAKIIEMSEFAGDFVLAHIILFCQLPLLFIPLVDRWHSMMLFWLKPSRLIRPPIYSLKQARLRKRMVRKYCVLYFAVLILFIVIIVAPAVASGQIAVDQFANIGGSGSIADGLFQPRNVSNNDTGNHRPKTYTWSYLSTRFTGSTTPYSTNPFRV
Procedure, shortened: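 Purified, solubilized β-(1,3)-D-glucan synthase prepared from C. albicans. Percent inhibition measured at 10 µg/mL compound, single determination.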

Candida albicans [2] = experiment: Antifungal activity against Candida albicans; format: functional
Procedure, shortened: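 Broth microdilution, C. albicans A26 (ATCC 62342) grown on Sabouraud dextrose agar at 35 °C; inoculum 1 × 10^5 conidia/mL in antibiotic 3 broth. Compounds dissolved at 1.0 mg/mL in methanol, 2-fold serial dilutions from 80 µg/mL, duplicate. Read after 48 h at 35 °C. MIC = lowest concentration completely inhibiting visible growth.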

Candida albicans [3] = experiment: In vivo antifungal activity administered orally against Candida albicans infections in mice.; format: functional; conditions: po
Procedure, shortened: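 X-irradiated (400 r, 24 h prior) male ICR mice infected iv with 2 × 10^6 C. albicans A26 cells. Oral gavage in cremophor (5%)/linoleic acid (8%)/water vehicle, b.i.d. × 4 starting immediately post-infection. 10 mice per dose level. Study ends at day 7; ED50 = dose giving 50% survival, by Reed-Muench.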

Candida albicans [4] = experiment: In vivo antifungal activity administered intraperitoneally against Candida albicans infections in mice.; format: functional; conditions: ip
Procedure, shortened: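 Male ICR mice (18-20 g), X-irradiated with 400 r 24 h before iv tail-vein infection with 2 × 10^6 C. albicans A26 cells in saline. Compounds suspended in β-cyclodextrin, given parenterally at 0, 4, 24 and 48 h post-infection. 10 mice per dose, top dose 10 mg/kg with 2-fold dilutions down to 0.039 mg/kg. 7-day survival; ED50 by Reed-Muench.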

## C[C@@H](O)[C@@H]1NC(=O)[C@H]([C@H](O)[C@@H](O)c2ccc(O)cc2)NC(=O)[C@@H]2C[C@@H](O)CN2C(=O)[C@H]([C@@H](C)O)NC(=O)[C@@H](NC(=O)c2ccc(-c3ccc(C#Cc4ccc(OCCOC(C)(C)C)cc4)cc3)cc2)C[C@@H](O)[C@@H](O)NC(=O)[C@@H]2[C@@H](O)[C@@H](C)CN2C1=O (X3-[Orn(4R-OH,5R-OH)]T[Hyp][hTyr(3S-OH,4S-OH)]T[Pro(3S-OH,4S-Me)]; lactam 1-C)
[1]
  inhibition: 82.4%
Candida albicans [2]
  MIC: 0.02 µg/mL (≈ 0.0167 µM)
Candida albicans [3]
  ED50: 7.6 mg/kg
Candida albicans [4]
  ED50: 0.2 mg/kg

## CCCOc1ccc(C#Cc2ccc(-c3ccc(C(=O)N[C@H]4C[C@@H](O)[C@@H](O)NC(=O)[C@@H]5[C@@H](O)[C@@H](C)CN5C(=O)[C@H]([C@@H](C)O)NC(=O)[C@H]([C@H](O)[C@@H](O)c5ccc(O)cc5)NC(=O)[C@@H]5C[C@@H](O)CN5C(=O)[C@H]([C@@H](C)O)NC4=O)cc3)cc2)cc1 (X2-[Orn(4R-OH,5R-OH)]T[Hyp][hTyr(3S-OH,4S-OH)]T[Pro(3S-OH,4S-Me)]; lactam 1-C)
[1]
  inhibition: 83.5%
Candida albicans [2]
  MIC: < 0.01 µg/mL
Candida albicans [3]
  ED50: 7 mg/kg
Candida albicans [4]
  ED50: 0.4 mg/kg
